Key:
[1] = species on record: Oryctolagus cuniculus; experiment: In vitro vasorelaxant potency at dose 10 e -8 to 10 e-4 M using rabbit aortic rings precontracted with histamine; assay type: functional; settings: Aorta
Method in brief: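 Rabbit aortic rings (4–5 mm) in Krebs-Henseleit buffer, gassed 95:5 O2/CO2, pH 7.4, isometric tension, baseline 2 g held 2 h. Rings contracted with 3 μM histamine, then six cumulative half-log peptide increments over 90 min, range 10⁻⁸ to 10⁻⁴ M. Triplicate determinations.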

[2] = In vitro Biological half-life in crude homogenate of rabbit renal cortex; assay type: ADME, Oryctolagus cuniculus

CC[C@H](C)[C@@H]1NC(=O)[C@H](CCCN=C(N)N)NC(=O)CNC(=O)CNC(=O)[C@H](Cc2ccccc2)NC(=O)[C@@H](NC(=O)[C@H](CO)NC(=O)[C@@H](N)CO)CSSC[C@@H](C(=O)O)NC(=O)[C@H](CCCN=C(N)N)NC(=O)[C@H](Cc2ccccc2)NC(=O)[C@H]([C@@H](C)CC)NC(=O)[C@H](CCCN=C(N)N)NC(=O)[C@H](CC(=O)O)NC1=O
EC50 [1]: 2 µM | half-life [2]: < 2 min

— ChEMBL document CHEMBL1125386, “Small atrial natriuretic peptide analogues: design, synthesis, and structural requirements for guanylate cyclase activation” (J Med Chem, 1992)
